Measurements reported in ChEMBL document CHEMBL1153433, “Design and synthesis of 2-amino-4-methylpyridine analogues as inhibitors for inducible nitric oxide synthase and in vivo evaluation of [18F]6-(2-fluoropropyl)-4-methyl-pyridin-2-amine as a potential PET tracer for inducible nitric oxide synthase” (J Med Chem, 2009).

Experiments:
Brain [1] = assay: Biodistribution in C57BL/6N mouse brain at 50 uCi/110 uL, iv after 5 mins; format: ADME, organism-based; details: in vivo
In short: (§1)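 Untreated (control) male C57BL/6N mice aged 6-8 weeks. HPLC-purified tracer, ~50 μCi in 10% ethanol/saline, given i.v. via the tail vein. Mice were sacrificed at 5 min, 30 min, 1 h and 2 h post-injection. Tissues were removed, weighed and gamma-counted against diluted injectate standards. Data are %ID/g, mean ± SD, n = 4.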

Liver [2] = assay: Biodistribution in C57BL/6N mouse liver at 50 uCi/110 uL, iv after 2 hrs; format: ADME, organism-based; details: in vivo; in short: as §1
Lung [3] = assay: Biodistribution in LPS treated C57BL/6N mouse lung at 50 uCi/110 uL, iv administered 6 hrs […] LPS challenge measured after 1 hr post drug dose; format: ADME, organism-based; details: in vivo
In short: (§2)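 Male C57BL/6N mice, 6-8 weeks; LPS (E. coli O127:B8) in PBS, 10 mg/kg i.v., given 6 h before tracer. HPLC-purified [18F]tracer ~50 μCi in 10% ethanol/saline i.v. via tail vein. Killed at 5 min, 30 min, 1 h or 2 h; tissues weighed and gamma-counted against diluted injectate standards. Reported as %ID/g, mean ± SD, n = 4.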

Blood [4] = assay: Biodistribution in LPS treated C57BL/6N mouse blood at 50 uCi/110 uL, iv administered 6 hrs […] LPS challenge measured after 1 hr post drug dose; format: ADME, organism-based; details: in vivo
In short: (§3)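 Male C57BL/6N mice aged 6-8 weeks received E. coli O127:B8 LPS in PBS, 10 mg/kg i.v., 6 h before tracer. Tracer ~50 μCi in 10% ethanol/saline, i.v. tail vein. Sacrifice was at 5 min, 30 min, 1 h or 2 h post-injection. Organs were weighed and gamma-counted with injectate standards. Data are %ID/g, mean ± SD, n = 4.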

Kidney [5] = assay: Biodistribution in LPS treated C57BL/6N mouse kidney at 50 uCi/110 uL, iv administered 6 hrs […] LPS challenge measured after 1 hr post drug dose; format: ADME, organism-based; details: in vivo; in short: as §3
Lung [6] = assay: Biodistribution in LPS treated C57BL/6N mouse lung at 50 uCi/110 uL, iv administered 6 hrs […] LPS challenge measured after 2 hrs post drug dose; format: ADME, organism-based; details: in vivo; in short: as §2
Brain [7] = assay: Biodistribution in LPS treated C57BL/6N mouse brain at 50 uCi/110 uL, iv administered 6 hrs […] LPS challenge measured after 5 mins post drug dose; format: ADME, organism-based; details: in vivo; in short: as §3
Bone [8] = assay: Biodistribution in LPS treated C57BL/6N mouse bone at 50 uCi/110 uL, iv administered 6 hrs […] LPS challenge measured after 5 mins post drug dose; format: ADME, organism-based, Bone element; details: in vivo; in short: as §3
[9] = Metabolic stability in Sprague-Dawley rat plasma assessed as parent compound remaining at 400 uCi, iv after 30 mins by HPLC; format: ADME, organism-based; details: read-out: Stability
In short: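 Anesthetized male Sprague-Dawley rat given 400 μCi [18F]tracer in 10% ethanol/saline i.v. via tail vein. Blood drawn by cardiac puncture at 5 and 30 min. Plasma separated by centrifugation, treated with 3 equivalents of acetonitrile and centrifuged; supernatant filtered and analysed by HPLC. Samples kept on ice.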

Heart [10] = assay: Biodistribution in C57BL/6N mouse heart at 50 uCi/110 uL, iv after 1 hr; format: ADME, organism-based; details: in vivo; in short: as §1
Muscle tissue [11] = assay: Biodistribution in C57BL/6N mouse muscle at 50 uCi/110 uL, iv after 5 mins; format: ADME, organism-based; details: in vivo; in short: as §1
Blood [12] = assay: Biodistribution in LPS treated C57BL/6N mouse blood at 50 uCi/110 uL, iv administered 6 hrs […] LPS challenge measured after 2 hrs post drug dose; format: ADME, organism-based; details: in vivo; in short: as §3
Liver [13] = assay: Biodistribution in LPS treated C57BL/6N mouse liver at 50 uCi/110 uL, iv administered 6 hrs […] LPS challenge measured after 2 hrs post drug dose; format: ADME, organism-based; details: in vivo; in short: as §2
Lung [14] = assay: Biodistribution in C57BL/6N mouse lung at 50 uCi/110 uL, iv after 30 mins; format: ADME, organism-based; details: in vivo, 0.5 h; in short: as §1
Brain [15] = assay: Biodistribution in C57BL/6N mouse brain at 50 uCi/110 uL, iv after 2 hrs; format: ADME, organism-based; details: in vivo; in short: as §1
[16] = Metabolic stability in Sprague-Dawley rat whole blood at 400 uCi after 1 hr; format: ADME, tissue-based; details: read-out: Stability
In short: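 Heparinized whole blood (5 mL) from a mature male Sprague-Dawley rat incubated with ~400 μCi [18F]tracer at 37 °C for 5 min to 2 h. Aliquots lysed with 3 volumes of ethanol and centrifuged; supernatant and pellet gamma-counted. Supernatant species analysed by silica TLC (ethyl acetate), identified by co-elution with non-radioactive standard.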

Brain [17] = assay: Biodistribution in LPS treated C57BL/6N mouse brain at 50 uCi/110 uL, iv administered 6 hrs […] LPS challenge measured after 30 mins post drug dose; format: ADME, organism-based; details: in vivo, 0.5 h; in short: as §3
Muscle tissue [18] = assay: Biodistribution in LPS treated C57BL/6N mouse muscle at 50 uCi/110 uL, iv administered 6 hrs […] LPS challenge measured after 5 mins post drug dose; format: ADME, organism-based; details: in vivo; in short: as §2
Brain [19] = assay: Biodistribution in LPS treated C57BL/6N mouse brain at 50 uCi/110 uL, iv administered 6 hrs […] LPS challenge measured after 2 hrs post drug dose; format: ADME, organism-based; details: in vivo; in short: as §3
Lung [20] = assay: Biodistribution in C57BL/6N mouse lung at 50 uCi/110 uL, iv after 2 hrs; format: ADME, organism-based; details: in vivo; in short: as §1
Muscle tissue [21] = assay: Biodistribution in LPS treated C57BL/6N mouse muscle at 50 uCi/110 uL, iv administered 6 hrs […] LPS challenge measured after 1 hr post drug dose; format: ADME, organism-based; details: in vivo; in short: as §2
Lung [22] = assay: Biodistribution in C57BL/6N mouse lung at 50 uCi/110 uL, iv after 1 hr; format: ADME, organism-based; details: in vivo; in short: as §1
Blood [23] = assay: Biodistribution in LPS treated C57BL/6N mouse blood at 50 uCi/110 uL, iv administered 6 hrs […] LPS challenge measured after 5 mins post drug dose; format: ADME, organism-based; details: in vivo; in short: as §3
Blood [24] = assay: Biodistribution in LPS treated C57BL/6N mouse blood at 50 uCi/110 uL, iv administered 6 hrs […] LPS challenge measured after 30 mins post drug dose; format: ADME, organism-based; details: in vivo, 0.5 h; in short: as §3
Lung [25] = assay: Biodistribution in C57BL/6N mouse lung at 50 uCi/110 uL, iv after 5 mins; format: ADME, organism-based; details: in vivo; in short: as §1
Bone [26] = assay: Biodistribution in C57BL/6N mouse bone at 50 uCi/110 uL, iv after 2 hrs; format: ADME, organism-based, Bone element; details: in vivo; in short: as §1
Liver [27] = assay: Biodistribution in C57BL/6N mouse liver at 50 uCi/110 uL, iv after 1 hr; format: ADME, organism-based; details: in vivo; in short: as §1
Heart [28] = assay: Biodistribution in LPS treated C57BL/6N mouse heart at 50 uCi/110 uL, iv administered 6 hrs […] LPS challenge measured after 2 hrs post drug dose; format: ADME, organism-based; details: in vivo; in short: as §3
Brain [29] = assay: Biodistribution in C57BL/6N mouse brain at 50 uCi/110 uL, iv after 30 mins; format: ADME, organism-based; details: in vivo, 0.5 h; in short: as §1
Heart [30] = assay: Biodistribution in LPS treated C57BL/6N mouse heart at 50 uCi/110 uL, iv administered 6 hrs […] LPS challenge measured after 5 mins post drug dose; format: ADME, organism-based; details: in vivo; in short: as §3
Kidney [31] = assay: Biodistribution in C57BL/6N mouse kidney at 50 uCi/110 uL, iv after 5 mins; format: ADME, organism-based; details: in vivo; in short: as §1
Liver [32] = assay: Biodistribution in C57BL/6N mouse liver at 50 uCi/110 uL, iv after 5 mins; format: ADME, organism-based; details: in vivo; in short: as §1
Bone [33] = assay: Biodistribution in LPS treated C57BL/6N mouse bone at 50 uCi/110 uL, iv administered 6 hrs […] LPS challenge measured after 2 hrs post drug dose; format: ADME, organism-based, Bone element; details: in vivo; in short: as §3

Structure (SMILES): Cc1cc(N)nc(CC(C)[18F])c1 (stereo not drawn)
- Drug uptake (Brain [1]): 1.6 % ID/g
- Drug uptake (Liver [2]): 0.74 % ID/g
- Drug uptake (Lung [3]): 0.73 % ID/g
- Drug uptake (Blood [4]): 0.86 % ID/g
- Drug uptake (Kidney [5]): 3.95 % ID/g
- Drug uptake (Lung [6]): 0.18 % ID/g
- Drug uptake (Brain [7]): 1.81 % ID/g
- Drug uptake (Bone [8]): 1.59 % ID/g
- remaining at 0.5 h [9]: 20.2%
- Drug uptake (Heart [10]): 0.19 % ID/g
- Drug uptake (Muscle tissue [11]): 1.25 % ID/g
- Drug uptake (Blood [12]): 0.23 % ID/g
- Drug uptake (Liver [13]): 0.42 % ID/g
- Drug uptake (Lung [14]): 1.14 % ID/g
- Drug uptake (Brain [15]): 0.07 % ID/g
- remaining at 1 h, 400 uCi [16]: 80%
- Drug uptake (Brain [17]): 0.52 % ID/g
- Drug uptake (Muscle tissue [18]): 1.64 % ID/g
- Drug uptake (Brain [19]): 0.07 % ID/g
- Drug uptake (Lung [20]): 0.15 % ID/g
- Drug uptake (Muscle tissue [21]): 0.78 % ID/g
- Drug uptake (Lung [22]): 0.31 % ID/g
- Drug uptake (Blood [23]): 3.69 % ID/g
- Drug uptake (Blood [24]): 2.09 % ID/g
- Drug uptake (Lung [25]): 3.33 % ID/g
- Drug uptake (Bone [26]): 5.59 % ID/g
- Drug uptake (Liver [27]): 2.59 % ID/g
- Drug uptake (Heart [28]): 0.12 % ID/g
- Drug uptake (Brain [29]): 0.28 % ID/g
- Drug uptake (Heart [30]): 2.03 % ID/g
- Drug uptake (Kidney [31]): 20.6 % ID/g
- Drug uptake (Liver [32]): 33.2 % ID/g
- Drug uptake (Bone [33]): 3.77 % ID/g
